Screening data deposited in PubChem by several laboratories.
Vif imaging = HIV Vif self-association inhibitors, primary screen, imaging, HEK293T, single point | AID 602346, 2012 | inhibition, % at 7.49 µM | actives 0.35% (n = 340,000) | HEK293T cells, Vif self-association by quenched fluorescence, 24 h; in the data active means inhibition above about 50%, passing the limit was not always enough; inconclusive means no clear call, values can overlap the other calls; inactive means below about 31%
SMARCA2 activ = SMARCA2 (BRM) function activators, primary screen, cell-based, luminescence, high throughput; MG213 cells, MMTV-luciferase reporter, dexamethasone, overnight; activation, % at 9.1 µM; actives 1% (n = 370,000); AID 652017, 2013; in the data active means activation above about 7.8%
TAG inh = inhibitors of triacylglycerol accumulation, primary screen, cell-based, uHTS, fluorescence, H9c2. H9c2 cells, Nile Red lipid (TAG) fluorescence; cells loaded with 200 µM oleic acid. inhibition, % at 12.5 µM. actives 0.66% (n = 230,000). AID 651582, 2012;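 active means pattern-corrected inhibition of lipid staining of at least 50% with the nuclear-stain viability signal not falling by more than 50%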
SR-BI DiI inh = inhibitors of SR-BI mediated HDL lipid uptake, primary screen, ldlA[mSR-BI] cells, fluorescence, single point. Scavenger receptor class B member 1 (Mus musculus), Q61009. ldlA[mSR-BI] CHO cells, DiI-HDL uptake fluorescence, 3 h. inhibition, % at 12.5 µM. actives 0.96% (n = 320,000). AID 488896, 2010;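 active means mean replicate inhibition of at least 70% and a set share of replicates each scoring 70 or more; inconclusive means meets just one of the two criteria; inactive means fails both criteria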
Target sequence (Q61009 whole entry, looked up): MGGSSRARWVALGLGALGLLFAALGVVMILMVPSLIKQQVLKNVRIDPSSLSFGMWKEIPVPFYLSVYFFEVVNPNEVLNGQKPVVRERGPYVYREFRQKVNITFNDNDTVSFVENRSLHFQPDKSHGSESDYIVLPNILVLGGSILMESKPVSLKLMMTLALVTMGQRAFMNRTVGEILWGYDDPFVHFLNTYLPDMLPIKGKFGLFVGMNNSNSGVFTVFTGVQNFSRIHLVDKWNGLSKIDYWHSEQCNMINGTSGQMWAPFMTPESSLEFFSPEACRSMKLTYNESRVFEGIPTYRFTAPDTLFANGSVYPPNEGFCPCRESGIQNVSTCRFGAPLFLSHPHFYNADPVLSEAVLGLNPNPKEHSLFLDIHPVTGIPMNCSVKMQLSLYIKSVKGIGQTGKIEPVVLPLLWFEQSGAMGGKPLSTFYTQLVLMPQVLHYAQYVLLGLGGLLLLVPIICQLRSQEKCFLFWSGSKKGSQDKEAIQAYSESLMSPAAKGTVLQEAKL
SR-BI uptake up = activators of SR-BI mediated DiI-HDL uptake, primary screen, ldlA[mSR-BI] CHO cells, DiI fluorescence. actives 0.096% (n = 320,000). AID 504775, 2011. activation, % at 12.5 µM. 3 h; 100 = double the neutral-control signal;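 active means mean replicate activation of at least 60% and every replicate at or above 60%; inconclusive means mean or all-replicate condition met, but not both; inactive means mean below 60% and not all replicates reaching 60%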
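Assay system: LDL receptor-deficient CHO ldlA cells overexpressing murine SR-BI / Medium: BSA-supplemented, HEPES-buffered Ham's F12, pH 7.4 / Probe or stimulus: DiI-labelled HDL at 10 µg/mL final / Timing: compound with DiI-HDL co-incubation, 3 h at 37 °C / Technique: bottom-read cell fluorescence after medium removal, ex 550/em 595 nm / Measure: HDL uptake via cellular fluorescence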
Hits are given with their value; i = inactive; ? = inconclusive; nt = no result shown; ! = repeats disagree. Most compounds without a hit are left out; they make up all but 2.5% or so of the library.

SMILES	Vif imaging	SMARCA2 activ	TAG inh	SR-BI DiI inh	SR-BI uptake up
COc1ccc2nc(NC(=O)c3ccoc3C)sc2c1	i	i	nt	i	i
O=C(NCc1ccc(Cl)cc1)N1CCOCC1	50.4	i	nt	i	i
CCOC(=O)c1ccc(NS(=O)(=O)c2cc3c4c(c2)CCN4C(=O)CC3)cc1	i	i	i	i	i
Cc1cc(=O)oc2c(C)c(OCC(=O)N3CCN(c4ccccc4)CC3)ccc12	i	i	nt	i	i
CCCCC(=O)Nc1nc(C)c(-c2csc(Nc3cc(Cl)ccc3OC)n2)s1	i	i	nt	88.3	i
Nc1nc(Nc2ccccc2)nc(NCc2ccco2)c1[N+](=O)[O-]	i	i	nt	i	i
O=C(N/N=C/c1cccc([N+](=O)[O-])c1O)c1cccs1	i	i	nt	98	i
COc1cccc(S(=O)(=O)N(C)C[C@@H]2Oc3ncc(C#CCN(C)C)cc3C(=O)N([C@H](C)CO)C[C@H]2C)c1	i	i	i	nt	nt
CCc1cc2cccc(C)c2nc1SCC(=O)NNC(=O)c1ccco1	i	i	nt	i	i
NC(N)=NS(=O)(=O)c1ccc(N/C=C/C(=O)c2ccc(Cl)c(Cl)c2)cc1	i	i	nt	i	i
CN(C)C(=O)N1CCN(C(=O)N2CCOCC2)CC1	i	i	i	i	75
O=C1c2ccccc2C(=O)c2c1ccc1c(=O)n(-c3ccccc3)[nH]c21	i	i	nt	i	i
COc1ccccc1-n1cnc2cc(NCc3cccs3)ccc21	nt	i	58	nt	nt
COc1ccc2nc(N3C(=O)C(O)=C(C(=O)c4ccco4)C3c3ccc(C)o3)sc2c1 (stereo unspecified)	i	i	i	i	i
CCc1cccc(C)c1NC(=O)COC(=O)c1cc([N+](=O)[O-])ccc1N1CCOCC1	i	i	i	72.2	i
CCN(CC)S(=O)(=O)c1cc(NC(=O)CSc2nc3c(cc2C#N)C(=O)CC(C)(C)C3)ccc1C	i	i	nt	72	i
COc1cc2nc(CN3CCOCC3)n(CC(=O)NCC(F)(F)F)c(=O)c2cc1OC	nt	i	i	nt	nt
CC(=O)N1c2c(cc(Br)cc2S(=O)(=O)N2CCOCC2)CC1C (stereo unspecified)	63	i	i	i	i
CN(Cc1ccccc1)C(=O)OCc1cn(Cc2ccccc2F)nn1	nt	i	nt	nt	nt
COc1cccc(/C=N/NC(=O)c2ccc(N(C)S(=O)(=O)c3ccccc3)cc2)c1OC	i	i	nt	83	i
CC1CCN(c2ccc(NC(=O)Cc3ccccc3)cc2)CC1	i	i	i	i	i
COc1ccc(Nc2nnc(-c3ccc(C)cc3)c3ccccc23)cc1C(=O)N1CCCCC1	i	i	nt	81	i
Cn1c(C(=O)NN)cc2cc(Oc3ccccc3)ccc21	i	i	nt	79	i
O=C(NNC(=O)c1ccncc1)Nc1ccccc1	i	i	nt	i	i
COc1ccc(C)cc1NC(=O)C1CCN(C(=O)C2CC(=O)N(c3ccc(C)cc3)C2)CC1 (stereo unspecified)	i	i	nt	89	i
SMILES	Vif imaging	SMARCA2 activ	TAG inh	SR-BI DiI inh	SR-BI uptake up
CCC(=O)Nc1ccc(Cl)c(NC(=S)NC(=O)c2ccco2)c1	i	i	i	96	i
CC(C)(C)c1cc(C(=O)N/N=C/c2ccccc2O)n(-c2ccccc2)n1	i	i	nt	100	i
CCN1C(Nc2ccccc2)=NC[C@@H]1Cc1ccccc1	i	i	i	i	i
CCCCCCCCCC(=O)N1c2ccccc2NC(=O)C1CC(=O)Nc1ccc(C(=O)O)cc1 (stereo unspecified)	i	i	i	i	i
CCCn1c(N)c(N(CCOC)C(=O)c2ccc([N+](=O)[O-])cc2Cl)c(=O)[nH]c1=O	67	i	nt	nt	nt
Cc1cc(C)c(C)c(OCCCCN2CCCCC2)c1	i	7.9	i	i	i
COc1cc(NC(=O)C2=C(N3CCOCC3)/C(=C/c3ccc(Cl)cc3)CC2)cc(OC)c1OC	i	i	nt	74	i
O=C(O)CC1(CC(=O)Nc2ccc(Oc3cccc(C(F)(F)F)c3)nc2)CCCC1	i	i	i	nt	nt
COc1ccc(-c2nc3ccccc3o2)cc1OC	i	i	i	i	i
COc1ccc(-c2nnc(NC(=O)c3c(OC)cccc3OC)s2)cc1	i	i	nt	i	i
O=C(OCCN1CCN(C2CN(Cc3cn(Cc4ccccc4Cl)nn3)S(=O)(=O)C2)CC1)c1cccs1 (stereo unspecified)	nt	i	nt	nt	nt
CC1CCC(C(C)C)C(OC(=O)Cn2c(-c3ccc(Cl)cc3)[n+](C)c3ccccc32)C1 (stereo unspecified)	i	i	i	i	i
Cc1ccc(C(=O)N/C(=C/c2ccc(-c3cccc([N+](=O)[O-])c3)o2)C(=O)NC(C)C)cc1	i	i	i	83.3	i
CC(Oc1cc2oc(=O)c3c(c2cc1Cl)CCC3)C(=O)NCc1cccnc1 (stereo unspecified)	i	i	nt	86	i
Cc1c([N+](=O)[O-])cc(S(=O)(=O)Nc2ccncc2)cc1[N+](=O)[O-]	66	i	i	i	i
Cc1ccc(NC(=O)C2(C)CCN2C2Cc3ccccc3C2)cc1 (stereo unspecified)	i	i	i	nt	nt
CCCCn1cnc2sc(-c3ccccc3)cc2c1=O	i	7.8	i	i	i
COC(=O)[C@]12CCCCC=C1N(Cc1ccc(OC)cc1)C(=O)[C@@H]2CC(=O)N1CCOCC1	nt	i	nt	nt	nt
Cn1cnc2ccc([N+](=O)[O-])cc2c1=O	i	i	nt	i	i
Cc1c(Cl)sn(-c2ccc(Cl)cc2)c1=O	i	i	i	72	i
CCOc1cc(/C=C/c2ccc3cccc([N+](=O)[O-])c3n2)ccc1OCC(=O)N(C)C	i	i	i	83	i
Cc1cccc(NC(=O)c2cccnc2)c1	i	7.8	i	i	i
CC(=O)N1CCN(c2ccc(NC(=O)c3ccccc3Cl)cc2)CC1	i	i	nt	i	i
CCn1cc(CNC(=O)c2cc(-c3cc(OC)ccc3OC)nc3ccccc23)c(C)n1	i	i	nt	78	i
Cc1ccc(C)c(NC(=O)c2cc(C)nc3ccccc23)c1	i	i	i	79	i
SMILES	Vif imaging	SMARCA2 activ	TAG inh	SR-BI DiI inh	SR-BI uptake up
COC(=O)[C@]12C[C@H](CC(=O)NCc3cccc(C(F)(F)F)c3)C(=O)N(Cc3ccc(Cl)cc3Cl)C1=C[C@H](COCc1ccccc1)O[C@@H]2C	nt	i	nt	nt	nt
Cc1cc(C)cc(OCC(=O)OCC(=O)NCCC2=CCCCC2)c1	i	i	nt	i	i
CCCCCCCCN1C(=O)[C@@H](CC(=O)N2CCN(C(=O)OCC)CC2)C[C@@]2(C(=O)OC)C1=C[C@H](C(C)(C)C)O[C@@H]2C	nt	i	nt	nt	nt
Cc1ccc(NC(=O)c2cnn(-c3ccccc3)c2NC(=O)c2ccco2)cc1	i	i	nt	i	i
N#CC(OC(=O)c1ccccc1)c1ccccc1 (stereo unspecified)	i	i	nt	i	i
C=CCNc1ccc2c(c1)OC[C@H](CC(C)C)NS2(=O)=O	nt	i	nt	nt	nt
Cc1ccc(NC(=O)c2cc(C)nc3ccccc23)cc1	i	i	i	i	i
